Measurements as given in ChEMBL document CHEMBL3046353, “Synthesis and fungicidal activity of some 5-membered heterocyclic derivatives containing benzimidazoles” (1993).
Activity calls are given as the source filed them.

Tests used:
Avena sativa [1] = test: Pre-emergence herbicidal activity against Avena sativa; format: functional, organism-based
Sagittaria latifolia [2] = test: Post-emergence herbicidal activity against Sagittaria latifolia (broadleaf arrowhead); format: functional, organism-based
Avena sativa [3] = test: Post-emergence herbicidal activity against Avena sativa; format: functional, organism-based
Convolvulaceae [4] = test: Post-emergence herbicidal activity against Convolvulaceae (morning glory family); format: functional, organism-based
Convolvulaceae [5] = test: Pre-emergence herbicidal activity against Convolvulaceae (morning glory family); format: functional, organism-based
Abutilon theophrasti [6] = test: Pre-emergence herbicidal activity against Abutilon theophrasti (velvetleaf); format: functional, organism-based
Musca domestica = test: Insecticidal activity against Musca domestica (house fly); format: functional, organism-based
Echinochloa crus-galli [7] = test: Post-emergence herbicidal activity against Echinochloa crus-galli (barnyard grass); format: functional, organism-based
Echinochloa crus-galli [8] = test: Pre-emergence herbicidal activity against Echinochloa crus-galli (barnyard grass); format: functional, organism-based
Sagittaria latifolia [9] = test: Herbicidal activity against Sagittaria latifolia (broadleaf arrowhead) under paddy conditions; format: functional, organism-based
Rhizoctonia solani = test: Fungicidal activity against Rhizoctonia solani at 500 ppm after 7 days by poisoned food technique; format: functional; details: 168 h, read-out: GI
Method in brief: (§1)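 Cultures kept on potato dextrose agar. Each compound, dissolved in acetone, was added to potato dextrose agar at a final 500 ppm (w/v) (poisoned food technique). A disc cut from the periphery of a seven-day-old culture was inoculated onto each set. Control sets held potato dextrose agar only. The read-out is percentage inhibition of fungal growth relative to control.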

Tetranychus cinnabarinus = test: Insecticidal activity against Tetranychus cinnabarinus (carmine spider mite); format: functional, organism-based
Schoenoplectus acutus [10] = test: Pre-emergence herbicidal activity against Schoenoplectus acutus (hardstem bulrush); format: functional, organism-based
Helminthosporium = test: Fungicidal activity against Helminthosporium oryzae at 500 ppm after 7 days by poisoned food technique; format: functional; details: 168 h, read-out: GI; method in brief: as §1
Echinochloa crus-galli [11] = test: Herbicidal activity against Echinochloa crus-galli (barnyard grass) under paddy conditions; format: functional, organism-based
Schoenoplectus acutus [12] = test: Herbicidal activity against Schoenoplectus acutus (hardstem bulrush) under paddy conditions; format: functional, organism-based
Convolvulaceae [13] = test: Herbicidal activity against Convolvulaceae (morning glory family) under paddy conditions; format: functional, organism-based
Sagittaria latifolia [14] = test: Pre-emergence herbicidal activity against Sagittaria latifolia (broadleaf arrowhead); format: functional, organism-based
Avena sativa [15] = test: Herbicidal activity against Avena sativa under paddy conditions; format: functional, organism-based
Oryza sativa [16] = test: Pre-emergence herbicidal activity against Oryza sativa (rice); format: functional, organism-based
Schoenoplectus acutus [17] = test: Post-emergence herbicidal activity against Schoenoplectus acutus (hardstem bulrush); format: functional, organism-based
Spodoptera litura = test: Insecticidal activity against Spodoptera litura; format: functional, organism-based
Oryza sativa [18] = test: Herbicidal activity against Oryza sativa (rice) under paddy conditions; format: functional, organism-based
Culex pipiens pallens = test: Insecticidal activity against Culex pipiens pallens (mosquito) at 3 to 5 ppm; format: functional, organism-based
Abutilon theophrasti [19] = test: Post-emergence herbicidal activity against Abutilon theophrasti (velvetleaf); format: functional, organism-based
Oryza sativa [20] = test: Post-emergence herbicidal activity against Oryza sativa (rice); format: functional, organism-based

Clc1ccccc1-c1nnc(SCc2nc3ccccc3[nH]2)s1
active: Activity (Culex pipiens pallens)
inactive: Activity (Avena sativa [1]) | Activity (Sagittaria latifolia [2]) | Activity (Avena sativa [3]) | Activity (Convolvulaceae [4]) | Activity (Convolvulaceae [5]) | Activity (Abutilon theophrasti [6]) | Activity (Musca domestica) | Activity (Echinochloa crus-galli [7]) | Activity (Echinochloa crus-galli [8]) | Activity (Sagittaria latifolia [9]) | Activity (Tetranychus cinnabarinus) | Activity (Schoenoplectus acutus [10]) | Activity (Echinochloa crus-galli [11]) | Activity (Schoenoplectus acutus [12]) | Activity (Convolvulaceae [13]) | Activity (Sagittaria latifolia [14]) | Activity (Avena sativa [15]) | Activity (Oryza sativa [16]) | Activity (Schoenoplectus acutus [17]) | Activity (Spodoptera litura) | Activity (Oryza sativa [18]) | Activity (Abutilon theophrasti [19]) | Activity (Oryza sativa [20])
49.8%: inhibition of growth at 500 ppm (Rhizoctonia solani)
68.2%: inhibition of growth at 500 ppm (Helminthosporium)

c1ccc2[nH]c(CSc3nnc(-c4ccncc4)o3)nc2c1
32%: inhibition of growth at 500 ppm (Rhizoctonia solani)
inactive: Activity (Avena sativa [1]) | Activity (Sagittaria latifolia [2]) | Activity (Avena sativa [3]) | Activity (Convolvulaceae [4]) | Activity (Convolvulaceae [5]) | Activity (Abutilon theophrasti [6]) | Activity (Musca domestica) | Activity (Echinochloa crus-galli [7]) | Activity (Echinochloa crus-galli [8]) | Activity (Sagittaria latifolia [9]) | Activity (Tetranychus cinnabarinus) | Activity (Schoenoplectus acutus [10]) | Activity (Echinochloa crus-galli [11]) | Activity (Schoenoplectus acutus [12]) | Activity (Convolvulaceae [13]) | Activity (Sagittaria latifolia [14]) | Activity (Avena sativa [15]) | Activity (Oryza sativa [16]) | Activity (Schoenoplectus acutus [17]) | Activity (Spodoptera litura) | Activity (Oryza sativa [18]) | Activity (Abutilon theophrasti [19]) | Activity (Oryza sativa [20])
active: Activity (Culex pipiens pallens)
49.8%: inhibition of growth at 500 ppm (Helminthosporium)

Clc1cccc(-c2nnc(SCc3nc4ccccc4[nH]3)s2)c1
89.5%: inhibition of growth at 500 ppm (Rhizoctonia solani)
active: Activity (Culex pipiens pallens)
inactive: Activity (Avena sativa [1]) | Activity (Sagittaria latifolia [2]) | Activity (Avena sativa [3]) | Activity (Convolvulaceae [4]) | Activity (Convolvulaceae [5]) | Activity (Abutilon theophrasti [6]) | Activity (Musca domestica) | Activity (Echinochloa crus-galli [7]) | Activity (Echinochloa crus-galli [8]) | Activity (Sagittaria latifolia [9]) | Activity (Tetranychus cinnabarinus) | Activity (Schoenoplectus acutus [10]) | Activity (Echinochloa crus-galli [11]) | Activity (Schoenoplectus acutus [12]) | Activity (Convolvulaceae [13]) | Activity (Sagittaria latifolia [14]) | Activity (Avena sativa [15]) | Activity (Oryza sativa [16]) | Activity (Schoenoplectus acutus [17]) | Activity (Spodoptera litura) | Activity (Oryza sativa [18]) | Activity (Abutilon theophrasti [19]) | Activity (Oryza sativa [20])
91.2%: inhibition of growth at 500 ppm (Helminthosporium)

c1ccc(-c2nnc(SCc3nc4ccccc4[nH]3)o2)cc1
73.5%: inhibition of growth at 500 ppm (Helminthosporium)
65.2%: inhibition of growth at 500 ppm (Rhizoctonia solani)
active: Activity (Culex pipiens pallens)
inactive: Activity (Avena sativa [1]) | Activity (Sagittaria latifolia [2]) | Activity (Avena sativa [3]) | Activity (Convolvulaceae [4]) | Activity (Convolvulaceae [5]) | Activity (Abutilon theophrasti [6]) | Activity (Musca domestica) | Activity (Echinochloa crus-galli [7]) | Activity (Echinochloa crus-galli [8]) | Activity (Sagittaria latifolia [9]) | Activity (Tetranychus cinnabarinus) | Activity (Schoenoplectus acutus [10]) | Activity (Echinochloa crus-galli [11]) | Activity (Schoenoplectus acutus [12]) | Activity (Convolvulaceae [13]) | Activity (Sagittaria latifolia [14]) | Activity (Avena sativa [15]) | Activity (Oryza sativa [16]) | Activity (Schoenoplectus acutus [17]) | Activity (Spodoptera litura) | Activity (Oryza sativa [18]) | Activity (Abutilon theophrasti [19]) | Activity (Oryza sativa [20])
